# Variants at the floor of the assay were thinned out.
# B1: tRNA (parent)
# chain: GUUCCGUUGGCGUAAUGGUAACGCGUCUCCCUCCUAAGGAGAAGACUGCGGGUUCGAGUCCCGUACGGAACG
# Variants of: B1
# Experiment: yeast fitness relative to wild type (ratio to wild type); higher = fitter; tRNA-Arg(CCU), competitive growth, 37 C, YPD
# Method in brief: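 Changes in genotype frequencies gave Darwinian fitness relative to wild type. Frequencies were read by 100-nucleotide paired-end sequencing of gene amplicons before and after pooled Saccharomyces cerevisiae strains, carrying tRNA-Arg(CCU) gene variants at the native locus, were competed in YPD at 37°C for 24 hours in six replicates. A genotype was kept only with ≥ 100 starting reads, and estimates < 0.5 were set to 0.5.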
row,Variant,yeast fitness
1,GUUCCGUUGGCGUAAUGGUAACGCCUCUCCCUCCUAACGAGAAGACUGUGGGUUCGUGUCCCGUAAGGAACG [G25C G38C C49U A57U C66A],0.571
2,GUUCCGUUGGCGUAAUGGUAAGGCGUCUCCCUCCUAAGGAGAAGACUGCGGGUUCGAGUGCUGUACGGAACG [C22G C60G C62U],≤ 0.5
3,GUUCCGUUGGCGUAAUGGUAACGCGUCUCCAUCCUAAGGAGCAGAUUGCGGGUUCGAGUCCCGUACGGAACG [C31A A42C C46U],0.592
4,GUUCCGUUGGCGUAAUGGUCACACGUCUCCCUCCUAAGGAGAAGACUGCGGGUUGGAGUACCGUACGGAACG [A20C G23A C55G C60A],0.561
5,GUUCCGUUGGCGUAAUGGUAACGCGUCUCCCUCCUAAGGAGAAGACUGCGAGAUCGAGUCCCGUACGGAACG [G51A U53A],0.534
6,GUUCCGUUGGCGUAAUGGUAUCACGUCUCCCUCCUAAGGAGAAGACUGAGGGUUCGAGUCCCGUACGGAACG [A21U G23A C49A],≤ 0.5
7,GUUCCGUAGGCGUAUUGGUAACGCGUCUCCCUCCUACGGAGAAGACUGCGGGUUCGAGUCCCGUACGAAACG [U8A A15U A37C G68A],≤ 0.5
8,GUUCAGUUGGCGUAAUGAUAACGCGUCUCCCUCCUAAGGAGAAGACUGCGGGUUCGAGUCCCGUACGGAACG [C5A G18A],0.818
9,GUUUCGUUGGCGUACUGGUAACGCGUCUCGCUCCUAAGGAGAAGACUGCGGAUUCGAGUCCCGUCCGGAACG [C4U A15C C30G G52A A65C],≤ 0.5
10,GUUCAGUUGGCCUAAUGCUAACGCGUCUCAGUCCUAAGGAGAAGACUGCGGGUGCGAGUCCCGUACGGAACG [C5A G12C G18C C30A C31G U54G],0.605
11,GUUCCGUUGGCGUAAUGGUAAGGCGUCUGCCUUCUAAGGAGAAGACUGCGGGUUCGAGUCCCGUACGGAACG [C22G C29G C33U],≤ 0.5
12,GUCCCGAUGGCGUAAUGGUAACGCGUCUCCCUCCUAAGGAGCAGACUGUGGGUUUGAGUCCCGUACGGAACG [U3C U7A A42C C49U C55U],≤ 0.5
13,GUUACGAUGGCGUAAUGGUAACGCGUCUCCCUCCUAAGGAGAAGAUUGCGGGUUCGAGUCCCGUACGGAACG [C4A U7A C46U],≤ 0.5
14,GUUCAGUUGGCGUAAUCGUAACGCGUCUCCCUCCUAAGGAGAAGACUGCGGGUUCGCGUCCCGUACGGAACG [C5A G17C A57C],0.551
15,GUUCCGUUGGCGUACUGGUAACGCGUCUCGCUCCUAAGGAGCAGACUGCGGGUUCAUGUCCCAUACGGAACG [A15C C30G A42C G56A A57U G63A],≤ 0.5
16,GUUCCGUUGGCGUAAGGGUAACGUGUCCCCCUCCUCAGGAGAAGACUGCGGGUUCGAGCCCCGUCCGGAACG [U16G C24U U28C A36C U59C A65C],≤ 0.5
17,GUUCCGUUGGCGUAACGGUAACGUGUCUCCCUCCUAAGGAGAAGACUGCGGGUUCGAGUCCCGUACGGAACG [U16C C24U],0.882
18,GUCCCGUUGGCGUAAUGGUAACGCGUCUCCCUCCUAAGGUGAAGACUGCGGGUUCGAGUCCCGUACGGUACG [U3C A40U A69U],0.755
19,GUUCCGUUGGCGUAAUGGUAACGCGUCUGCCUCCUAACGAGAAGACUGUGGGUUCGAGUCCCGUUCGGAACG [C29G G38C C49U A65U],≤ 0.5

row,Variant,yeast fitness
1,GUUCCGUUGGGGUAAAGGUAACGCGUCUCACUCCUAAGGAGAAGACUGCGGGUUCGAGUCCCGUACGGUACG [C11G U16A C30A A69U],≤ 0.5
2,GUUCCGUUGGUGUAAUGGUAACGCGUCUCCCUCCUAAGGAGUGGACUGCGGCUUCGAGUGCCGUACGGAACG [C11U A42U A43G G52C C60G],≤ 0.5
3,GUUGCGUUGGCGUAAUGGUAACGCGUCUCCCUGCUAAGGGGAAGACUGCGGGUUCGAGUCCCGUACGGAACG [C4G C33G A40G],0.528
4,GUUCCGUUAGCGUAAUGGUAACGCGUAUCCCUCCUAAGGAGCAGACUGGGCGUUGGAGUCCCGUAUGGAACG [G9A C27A A42C C49G G51C C55G C66U],≤ 0.5
5,GUUCCGUUGGCGUAAUGGUAACGCGUCUCCCUCCUAAGGUGAAGACUGCAGGUUCGAGUCCCGUACGGAACG [A40U G50A],0.801
6,GUUCCGUUGGCGUAAAGGUAACGCGUCUCCCUCCUAAGAAGAAGAUUGCGGGUUCGUGUCCCGUACAGAACG [U16A G39A C46U A57U G67A],≤ 0.5
7,GUUCCGUUGGCGUAAUGGUAACCCGUCUCGCUCCUAAGGAGAAGACUGCGGGUUCGAGUCCCGUACGGAACG [G23C C30G],0.511
8,GUUCCGUUGGCGUAAUGGUAAAGAGCCUCCCUCCUAAGGAGAAGACUGCGGGUUCGAGUGUCGUACGGAACG [C22A C24A U26C C60G C61U],≤ 0.5
9,GUUCCGUUGGCGUAAUGGUAACGCGUCCGCCUCCUAAGGAGAAGACUGCGGGUUCGAGUCCUGUACGGAACG [U28C C29G C62U],≤ 0.5
10,GUUACGUUGCUGUAAUGGUAACGCGUCUCCCUCCUAAGGAAAAGCCUGCGGGUUCGAGUCCCGUUCGGAACG [C4A G10C C11U G41A A45C A65U],≤ 0.5
11,GUUCCGUUGGGGUACUGGUAACGCGUCUCCCUCCUAAGGAGAAGCCUGCGGGUUCGAGUCCCGUACGGAACG [C11G A15C A45C],≤ 0.5
12,GUUACGUUGGCGUAAUGGUAACGCAUCUACCUCCUAGGGAGAAGACUGCCGGUUCGAGUGCCAUACGGAACG [C4A G25A C29A A37G G50C C60G G63A],≤ 0.5
13,GUUCCGUUGGCGUAAUGGUAACGCGUCUCCCUCCUAAGCUGAAGACUGCGGGUUCGAGUCCCGUCCGGAACG [G39C A40U A65C],≤ 0.5
14,GUUCCGUUGGCGUAAUGGUAACGCGUCUCACUCCUAAGGAGAAGACCGCGGGUUCGAGUCCCGUACGGAACG [C30A U47C],0.775
15,GUUCCGUUGGCGUAAUGGUAACGUGUUUCCCUCCUAAGGAGAAGACAGCGGGUUCGGGUCCCGUACGGAGCG [C24U C27U U47A A57G A70G],≤ 0.5
16,GUUUCGAUGGCGUAAUGGUAACGCGUCUCCCUCCUAAGGAGAAGAGUGCGGGUUCGAGUCCCGUCCGGAACG [C4U U7A C46G A65C],0.535
17,GUUCCGUUGGCGUAAUGGUAACGCGUCUCCGUCCUAAGGGGAAGACUGUCGGUUCGAGUCCCGUACGGAACG [C31G A40G C49U G50C],≤ 0.5
18,GUUCCGUUGGCGUAAUGGUAACGUGUCUCCCUCCUAAGGUGAAGACUGCGGGUUCGAGUCCCGUACGUACCG [C24U A40U G68U A70C],≤ 0.5
19,GUUCCGUUGGCGUAAUGGUAAACCGUCUCCCUCCUAAGGAGGAGACUGCGGGUUCGAGUCCCGUACGGAACG [C22A G23C A42G],≤ 0.5
